Assay [1] has as its target Mu-type opioid receptor (Rattus norvegicus) (UniProt P33535). The experiment in a line: (§1) Agonist activity at rat mu opioid receptor transfected in HN9.10 cells by [35S]GTPgammaS binding assay. The format is functional, cell-based. In a few lines:
(§2)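 Membranes from transfected HN9.10 cells constitutively expressing human DOR or rat MOR. EC50 comes from non-linear regression of at least two independent experiments in duplicate. Emax = [Total bound − Basal]/[Basal − Non-specific] × 100.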
A general note: Binding of GTPγS marks nucleotide exchange on a G protein.

The target of assay [2] is Substance-P receptor (Cavia porcellus) (UniProt P30547). The experiment in a line: Antagonist activity at NK1 receptor in guinea pig ileum assessed as inhibition of substance P-induced muscle contraction in presence of naloxone. It counts as tissue-based.
Assay [3] can be described thus: Selectivity ratio of Ki for rat mu opioid receptor to Ki for human delta opioid receptor.
Assay [4] addresses Mu-type opioid receptor (Rattus norvegicus, UniProt P33535). Described as §1. It counts as functional, cell-based. In a few lines:
as §2

The target of assay [5] is Delta-type opioid receptor (Mus musculus) (UniProt P32300). The experiment in a line: Agonist activity at delta opioid receptor in mouse vas deferens assessed as inhibition of electrically-stimulated muscle contraction at 1 uM relative to control.
Assay [6] concerns the target Mu-type opioid receptor (Cavia porcellus) (UniProt P97266). Nature of the assay: Agonist activity at mu opioid receptor in guinea pig ileum assessed as inhibition of electrically-stimulated muscle contraction at 1 uM relative to control. It counts as tissue-based.
A short description of assay [7]: Ratio of Ki for rat NK1 receptor to Ki for human NK1 receptor.
The next assay concerns the target Substance-P receptor (Rattus norvegicus, UniProt P14600). Nature of the assay: Displacement of [3H]-substance P from rat NK1 receptor transfected in CHO cells. The format is cell-based.
Assay [8] addresses T1, Delta-type opioid receptor (Homo sapiens, UniProt P41143). The experiment in a line: Agonist activity at human delta opioid receptor transfected in HN9.10 cells by [35S]GTPgammaS binding assay. It counts as functional, cell-based. In a few lines: as §2
The target of assay [9] is Delta-type opioid receptor (Mus musculus, UniProt P32300). The experiment in a line: Agonist activity at delta opioid receptor in mouse vas deferens assessed as inhibition of electrically-stimulated muscle contraction. In a few lines:
(§3)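 Electrically stimulated isolated tissue (mouse vas deferens or guinea pig ileum).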

The target of assay [10] is T1, Delta-type opioid receptor. Nature of the assay: Displacement of [3H]-DPDPE from human delta opioid receptor transfected in HN9.10 cells. The format is cell-based.
Assay [11] deals with Mu-type opioid receptor (Cavia porcellus, UniProt P97266). The experiment in a line: Agonist activity at mu opioid receptor in guinea pig ileum assessed as inhibition of electrically-stimulated muscle contraction. The format is tissue-based. In short, it runs like this:
as §3

Non-standard residues stand in square brackets, D forms with d. Residues, ends and D or L forms follow the SMILES beside them. *: point of attachment. OBzl(3,5-(CF3)2) = FC(F)(F)c1cc(CO*)cc(C(F)(F)F)c1; Phe(4-Cl) = N[C@@H](Cc1ccc(Cl)cc1)C(=O)O; Phe(4-F) = N[C@@H](Cc1ccc(F)cc1)C(=O)O; Nle = CCCC[C@H](N)C(=O)O; βAla = NCCC(=O)O

Substance-P receptor, sequence (P14600 whole entry): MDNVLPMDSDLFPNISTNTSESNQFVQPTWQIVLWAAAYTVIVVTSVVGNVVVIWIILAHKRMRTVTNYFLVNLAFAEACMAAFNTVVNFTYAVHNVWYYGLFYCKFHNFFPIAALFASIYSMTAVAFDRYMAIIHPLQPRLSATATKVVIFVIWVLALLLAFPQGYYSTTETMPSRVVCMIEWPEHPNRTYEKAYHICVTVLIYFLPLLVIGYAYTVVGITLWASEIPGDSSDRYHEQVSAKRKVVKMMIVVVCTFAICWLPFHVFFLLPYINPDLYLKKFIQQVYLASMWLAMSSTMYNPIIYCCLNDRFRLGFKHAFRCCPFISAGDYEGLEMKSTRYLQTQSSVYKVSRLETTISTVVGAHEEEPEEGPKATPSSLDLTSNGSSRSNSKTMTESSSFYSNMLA
Mu-type opioid receptor (Rattus norvegicus), sequence (P33535 whole entry): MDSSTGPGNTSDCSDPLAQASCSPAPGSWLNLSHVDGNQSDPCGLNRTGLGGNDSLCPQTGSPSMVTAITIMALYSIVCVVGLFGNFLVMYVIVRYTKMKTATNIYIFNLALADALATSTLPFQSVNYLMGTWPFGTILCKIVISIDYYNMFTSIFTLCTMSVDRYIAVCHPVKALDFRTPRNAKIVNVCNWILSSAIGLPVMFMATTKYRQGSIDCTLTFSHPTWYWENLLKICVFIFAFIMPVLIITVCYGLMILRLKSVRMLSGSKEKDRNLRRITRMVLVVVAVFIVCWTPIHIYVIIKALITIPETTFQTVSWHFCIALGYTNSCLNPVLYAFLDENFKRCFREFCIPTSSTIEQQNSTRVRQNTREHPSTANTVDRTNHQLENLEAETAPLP
T1 sequence (P41143 whole entry): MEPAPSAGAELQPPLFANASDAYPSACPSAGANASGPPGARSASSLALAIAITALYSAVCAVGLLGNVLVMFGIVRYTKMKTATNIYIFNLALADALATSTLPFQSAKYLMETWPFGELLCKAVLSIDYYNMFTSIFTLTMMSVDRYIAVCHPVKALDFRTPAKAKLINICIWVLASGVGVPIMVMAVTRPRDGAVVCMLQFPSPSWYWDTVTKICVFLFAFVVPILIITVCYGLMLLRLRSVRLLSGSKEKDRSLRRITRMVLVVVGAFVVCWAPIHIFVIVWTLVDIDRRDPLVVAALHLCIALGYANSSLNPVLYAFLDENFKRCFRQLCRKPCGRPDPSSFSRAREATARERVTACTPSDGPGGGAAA
Substance-P receptor (Cavia porcellus), sequence (P30547 whole entry): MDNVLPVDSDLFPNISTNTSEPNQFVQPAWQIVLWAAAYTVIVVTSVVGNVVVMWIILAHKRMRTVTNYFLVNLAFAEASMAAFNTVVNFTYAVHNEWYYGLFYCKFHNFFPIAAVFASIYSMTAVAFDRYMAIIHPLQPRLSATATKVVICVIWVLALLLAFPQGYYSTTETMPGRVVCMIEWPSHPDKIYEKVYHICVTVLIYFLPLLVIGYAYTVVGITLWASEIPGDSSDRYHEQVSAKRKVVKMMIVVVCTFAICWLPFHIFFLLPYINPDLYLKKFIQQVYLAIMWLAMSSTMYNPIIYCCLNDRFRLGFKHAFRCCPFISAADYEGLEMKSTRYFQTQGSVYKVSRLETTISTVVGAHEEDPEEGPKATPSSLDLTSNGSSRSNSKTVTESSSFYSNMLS
Delta-type opioid receptor (Mus musculus, UniProt P32300), sequence (P32300 whole entry): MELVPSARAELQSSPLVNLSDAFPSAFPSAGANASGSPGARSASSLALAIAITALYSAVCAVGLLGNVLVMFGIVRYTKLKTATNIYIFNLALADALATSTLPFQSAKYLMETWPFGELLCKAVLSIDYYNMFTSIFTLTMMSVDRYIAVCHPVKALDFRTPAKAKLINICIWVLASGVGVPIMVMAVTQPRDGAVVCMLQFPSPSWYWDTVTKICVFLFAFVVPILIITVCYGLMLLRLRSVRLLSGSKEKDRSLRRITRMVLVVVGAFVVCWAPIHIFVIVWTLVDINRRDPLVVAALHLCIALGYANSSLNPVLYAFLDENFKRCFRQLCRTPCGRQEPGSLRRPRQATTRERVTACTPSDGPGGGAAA
Mu-type opioid receptor (Cavia porcellus, UniProt P97266), sequence (P97266 whole entry): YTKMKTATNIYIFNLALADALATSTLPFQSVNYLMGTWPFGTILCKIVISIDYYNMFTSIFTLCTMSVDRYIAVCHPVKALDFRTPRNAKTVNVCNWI
Delta-type opioid receptor (Mus musculus), sequence (P32300 whole entry): as the sequence (P32300 whole entry) above
Mu-type opioid receptor (Cavia porcellus), sequence (P97266 whole entry): as the sequence (P97266 whole entry) above
Mu-type opioid receptor (Rattus norvegicus, UniProt P33535), sequence (P33535 whole entry): as the sequence (P33535 whole entry) above

By Emax is commonly meant the maximal effect, on the per cent scale that the assay sets. Take `C[C@@H](NC(=O)[C@@H](N)Cc1ccc(O)cc1)C(=O)NCC(=O)N[C@@H](Cc1ccccc1)C(=O)N[C@@H](Cc1c[nH]c2ccccc12)C(=O)OCc1cc(C(F)(F)F)cc(C(F)(F)F)c1` (H-Y[dA]GFW-{OBzl(3,5-(CF3)2)}): the Emax in [1] was determined as 14%. In addition, the Ke in assay [2] came out at 38 nM.

The EC50 is the midpoint of the concentration-response curve. Read a high EC50 as weaker potency. The inhibition is the change of the read-out against control, counted positive when it falls. The Ki is a dissociation constant, usually derived from enzyme kinetics or from competition with a known ligand. Consider `C[C@@H](NC(=O)[C@@H](N)Cc1ccc(O)cc1)C(=O)N[C@@H](Cc1c[nH]c2ccccc12)C(=O)OCc1cc(C(F)(F)F)cc(C(F)(F)F)c1`, for which the results for the Ratio Ki in assay [3] and in assay [7] were 1.8 and 730, respectively. For the same molecule, the Emax worked out at 26% in [1] and 36% in assay [8]. Moreover, the EC50 on Mu-type opioid receptor [4] came to 0.17 µM. The results for the inhibition in assay [5] and in assay [6] were 5.5% and 3.3%, respectively. Moreover, the Ke in assay [2] is 49 nM. Besides, at Substance-P receptor, affinity was put at a Ki of 0.0029 µM.

The term IC50 denotes the midpoint of a concentration-inhibition curve. Turning to `C[C@@H](NC(=O)[C@@H](N)Cc1ccc(O)cc1)C(=O)NCC(=O)N[C@@H](Cc1ccccc1)C(=O)NCCC(=O)N[C@@H](Cc1c[nH]c2ccccc12)C(=O)OCc1cc(C(F)(F)F)cc(C(F)(F)F)c1` (H-Y[dA]GF[βAla]W-{OBzl(3,5-(CF3)2)}), in [2], the Ke was 250 nM. Further, the IC50 in assay [9] was 0.013 µM.

Consider `Cc1cc(O)cc(C)c1C[C@H](N)C(=O)N[C@H](C)C(=O)N[C@@H](Cc1c[nH]c2ccccc12)C(=O)OCc1cc(C(F)(F)F)cc(C(F)(F)F)c1`, for which, in assay [2], the Ke is 110 nM. The same molecule yielded an EC50 in assay [8] of 0.012 µM.

With `C[C@@H](NC(=O)[C@@H](N)Cc1ccc(O)cc1)C(=O)NCC(=O)N[C@@H](Cc1ccc(Cl)cc1)C(=O)NCC(=O)N[C@@H](Cc1c[nH]c2ccccc12)C(=O)OCc1cc(C(F)(F)F)cc(C(F)(F)F)c1` (H-Y[dA]G[Phe(4-Cl)]GW-{OBzl(3,5-(CF3)2)}), in assay [2], the Ke was 30 nM.

Consider `C[C@@H](NC(=O)[C@@H](N)Cc1ccc(O)cc1)C(=O)NCC(=O)N[C@@H](Cc1c[nH]c2ccccc12)C(=O)OCc1cc(C(F)(F)F)cc(C(F)(F)F)c1` (H-Y[dA]GW-{OBzl(3,5-(CF3)2)}), for which the Ratio Ki turned out to be 0.16 in assay [3] and 500 in assay [7]. In addition, the Emax in assay [1] turned out to be 34%; in [8], 33%. For the same molecule, the Ki in assay [10] is 0.31 µM; on Substance-P receptor, 0.015 µM. In [2], the Ke stood at 5 nM. In addition, on Mu-type opioid receptor [11], the IC50 amounted to 0.84 µM.

For `C[C@@H](NC(=O)[C@@H](N)Cc1ccc(O)cc1)C(=O)NCC(=O)N[C@@H](Cc1ccc(F)cc1)C(=O)NCC(=O)N[C@@H](Cc1c[nH]c2ccccc12)C(=O)OCc1cc(C(F)(F)F)cc(C(F)(F)F)c1` (H-Y[dA]G[Phe(4-F)]GW-{OBzl(3,5-(CF3)2)}), the Ke in assay [2] is 10 nM.

In the case of `CCCC[C@H](NC(=O)[C@H](Cc1ccccc1)NC(=O)CNC(=O)[C@@H](C)NC(=O)[C@@H](N)Cc1ccc(O)cc1)C(=O)N[C@@H](Cc1c[nH]c2ccccc12)C(=O)OCc1cc(C(F)(F)F)cc(C(F)(F)F)c1` (H-Y[dA]GF[Nle]W-{OBzl(3,5-(CF3)2)}), the Ke in [2] was found to be 13 nM.

Consider `Cc1cc(O)cc(C)c1C[C@H](N)C(=O)N[C@H](C)C(=O)N[C@@H](Cc1c[nH]c2ccccc12)C(=O)NCc1cc(C(F)(F)F)cc(C(F)(F)F)c1`, for which the Ke in assay [2] is 22 nM. The molecule further registered an Emax in assay [8] of 50%.

For `C[C@@H](NC(=O)[C@@H](N)Cc1ccc(O)cc1)C(=O)NCC(=O)N[C@@H](Cc1ccc(F)cc1)C(=O)OCc1cc(C(F)(F)F)cc(C(F)(F)F)c1`, the values for the Emax in assay [1] and in assay [8] were 58% and 78%, respectively. The Ki in assay [10] amounted to 0.056 µM; on Substance-P receptor, 0.23 µM. Besides, in assay [2], the Ke stood at 52 nM. The values for the IC50 (in assay [9]; on Mu-type opioid receptor [11]) were 0.18 µM and 0.21 µM, respectively. In assay [8], this molecule yielded an EC50 of 0.0067 µM.

Source of the values: ChEMBL document CHEMBL3608260 (Bioorg Med Chem Lett, 2015).
